IDH1 R132H inh = inhibitors of IDH1 R132H reductase, primary screen, biochemical, plate reader, single point; Isocitrate dehydrogenase [NADP] cytoplasmic (Homo sapiens), O75874; diaphorase/resazurin fluorescence, 60 min; inhibition, % at 10 µM; 70,000 tested, 0.18% active; AID 624101, 2012; in the data active means inhibition above about 34%; inconclusive means no clear call, values can overlap the other calls; inactive means below about 11%
Target sequence (O75874 whole entry R132H): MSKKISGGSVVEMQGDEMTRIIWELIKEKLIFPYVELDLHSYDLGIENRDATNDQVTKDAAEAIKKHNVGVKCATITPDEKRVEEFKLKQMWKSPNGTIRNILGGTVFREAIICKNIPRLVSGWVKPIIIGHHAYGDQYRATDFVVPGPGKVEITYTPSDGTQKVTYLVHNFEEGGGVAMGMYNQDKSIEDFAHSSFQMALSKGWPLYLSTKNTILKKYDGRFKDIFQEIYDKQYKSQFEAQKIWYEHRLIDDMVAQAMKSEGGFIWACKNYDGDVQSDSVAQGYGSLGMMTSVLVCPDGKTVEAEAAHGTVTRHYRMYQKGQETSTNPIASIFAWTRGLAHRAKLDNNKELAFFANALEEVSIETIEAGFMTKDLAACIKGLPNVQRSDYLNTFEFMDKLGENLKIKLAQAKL
KDM4C inh = inhibitors of GASC-1 (KDM4C) histone demethylase, primary screen, biochemical, single concentration HTS | Lysine-specific demethylase 4C (Homo sapiens), Q9H3R0 | GST-KDM4C 2-372, H3K9me3 peptide, LANCE TR-FRET | inhibition, % at 12.5 µM | 96,000 tested, 0.15% active | AID 720574, 2013;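 active means mean replicate inhibition above about 25%, with at least 55% of replicates also reaching it, limit read from the data, passing the limit was not always enough; inconclusive means only one of those two conditions met; inactive means neither condition met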
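System: N-terminal GST-fused human GASC-1 (KDM4C) fragment, residues 2-372; amount: enzyme final amount 10 nM; incubation: reaction 30 min RT, detection step 1 h RT; medium: HEPES buffer, pH 7.5, plus ascorbate; technique: LANCE TR-FRET, Eu antibody, ULight-streptavidin, EDTA, ex 340 nm, em 618/671 nm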
T cruzi growth-1 = T. cruzi intracellular proliferation inhibitors, primary screen, cell-based, beta-gal Tulahuen parasites, NIH3T3 host, luminescence; T. cruzi beta-gal in NIH3T3, GalScreen luminescence, 90 h; inhibition, % at 8.34 µM; 77,000 tested, 5.9% active;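 active means mean inhibition above about 93%, with at least 55% of replicates each passing it, limit read from the data, passing the limit was not always enough; inconclusive means only one of those two conditions holds; inactive means neither condition holds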
T cruzi growth-2 = T. cruzi intracellular proliferation inhibitors, confirmation, cell-based, NIH3T3 host, beta-gal parasite, luminescence, cherry-pick; shares compounds with T cruzi growth-1; T. cruzi beta-gal in NIH3T3, GalScreen luminescence, 90 h; inhibition, % at 8.35 µM; 5,600 tested, 72% active; AID 651739, 2012;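 active means mean replicate inhibition above about 95% and at least 55% of replicates individually reaching it, limit read from the data; inconclusive means only one of the two criteria is met; inactive means neither criterion is met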
T cruzi growth-3 = inhibitors of intracellular T. cruzi replication, confirmation, NIH3T3 host cells, beta-gal parasites, cherry-pick, set 2 | inhibition, % at 2.09 µM | 5,600 tested, 21% active | shares compounds with T cruzi growth-1 | T. cruzi beta-gal in NIH3T3, GalScreen luminescence, 90 h;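 active means mean inhibition above about 95%, with at least 55% of replicates also reaching it, limit read from the data; inconclusive means meets just one of the two conditions; inactive means meets neither condition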
NIH3T3 tox = cytotoxicity in mouse NIH/3T3 fibroblasts, confirmation, cytotoxicity control for T. cruzi proliferation inhibitor project, cell-based, cherry-pick, single point; AID 651742, 2012; NIH/3T3 viability, CellTiter-Glo ATP luminescence, 90 h; 5,600 tested, 14% active; cytotoxicity (signal decrease), % at 8.35 µM; shares compounds with T cruzi growth-1;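 active means mean signal decrease across replicates above about 35% based on untreated-well scatter, with enough replicates individually passing, limit read from the data; inconclusive means no rule stated though some were filed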
3T3 cytotox 2 = NIH/3T3 fibroblast cytotoxicity, confirmation, cytotoxicity control, cell-based, cherry-pick, single point, set 2 | shares compounds with T cruzi growth-1 | NIH/3T3 viability, CellTiter-Glo ATP luminescence, 90 h | inhibition, % at 24.9 µM | 5,600 tested, 56% active | AID 651744, 2012;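 active means mean loss of cell viability signal at or above a set limit, and enough replicates individually reaching it; inconclusive means meets only the mean limit or only the replicate share; inactive means meets neither condition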
Each line names hits and unclear results; the compound was inactive in the other large screens (follow-up assays come after a bar, where shown). The entries come from a sample that favours hits as a whole.

CC(C)CC#Cc1ccc2c(c1)O[C@@H](CN(C)C(=O)C1CCCCC1)[C@@H](C)CN([C@@H](C)CO)S2(=O)=O	T cruzi growth-1 113 | T cruzi growth-2 inconclusive | T cruzi growth-3 inconclusive | NIH3T3 tox inactive | 3T3 cytotox 2 105
C[C@@H]1CCCCO[C@H](CN(C)CC2CCCCC2)[C@H](C)CN([C@@H](C)CO)C(=O)c2cc(NC(=O)Nc3ccccc3)ccc2O1	none (no result: IDH1 R132H inh)
CN(C)CCCCCCNC(=O)[C@H]1C[C@H]2C(=O)N3CCC[C@H]3C(=O)N2[C@H]1c1cccc(OCCO)c1	none (no result: KDM4C inh, T cruzi growth-1)
COc1ccccc1-c1cn(CC[C@@H]2CC[C@@H](NC(=O)C3CCCC3)[C@@H](CO)O2)nn1	none (no result: IDH1 R132H inh, T cruzi growth-1)
C/C=C/c1ccc([C@H]2[C@@H](C#N)N(c3ncc(CC)s3)[C@H]2CO)cc1	T cruzi growth-1 101 (no result: IDH1 R132H inh) | T cruzi growth-2 106 | T cruzi growth-3 100 | NIH3T3 tox inactive | 3T3 cytotox 2 inactive
COc1ccc(S(=O)(=O)Nc2ccc3c(c2)C(=O)N([C@H](C)CO)C[C@@H](C)[C@H](CN(C)C(=O)Nc2ccccc2)OCCCC[C@@H](C)O3)cc1	none (no result: IDH1 R132H inh)
O=C(Nc1cccc(Cl)c1)N[C@H]1CC[C@H](CCNC(=O)C2CCC2)O[C@H]1CO	none (no result: T cruzi growth-1)
O=C(N[C@@H]1C=C[C@H](CC(=O)N2CCCCC2)O[C@@H]1CO)c1ccc2c(c1)OCO2	none
CCCN1C[C@H](C)[C@@H](OC)CN(C)C(=O)c2ccc(NS(=O)(=O)c3cn(C)cn3)cc2OC[C@H]1C	T cruzi growth-1 105 | T cruzi growth-2 inactive | T cruzi growth-3 inactive | NIH3T3 tox inactive | 3T3 cytotox 2 inactive
C[C@@H]1CN([C@@H](C)CO)C(=O)c2cc(C#CC3CC3)cnc2O[C@H]1CN(C)C(=O)Nc1ccc(F)cc1	none
O=C(C[C@H]1C=C[C@@H](NS(=O)(=O)c2ccccc2)[C@H](CO)O1)NCc1ccncn1	none
COc1ccc(N(CC(=O)N2CCN(c3ccccc3F)CC2)S(C)(=O)=O)c(OC)c1	none (no result: KDM4C inh, T cruzi growth-1)
C[C@H](CO)N1C[C@H](C)[C@H](CN(C)Cc2ccc(C(=O)O)cc2)OCc2cnnn2CCCC1=O	none (no result: T cruzi growth-1)
C[C@H](CO)N1C[C@H](C)[C@@H](CN(C)C(=O)NC2CCCCC2)Oc2cc(C#Cc3ccc(F)cc3)ccc2S1(=O)=O	none (no result: IDH1 R132H inh)
CCOC(=O)C1=C(COCCN)NC(C)=C(C(=O)OC)C1c1ccccc1Cl (centres undefined)	none (no result: KDM4C inh, T cruzi growth-1)
C[C@H](CO)N1C[C@H](C)[C@H](CN(C)C(=O)Nc2cccc3ccccc23)OCCCC[C@H](C)Oc2ccc(NS(=O)(=O)c3ccc(F)cc3)cc2C1=O	none
CC=Cc1ccc2n(c1=O)C[C@H]1[C@H](CO)[C@@H](C(=O)NCc3ccccc3F)N(S(C)(=O)=O)[C@@H]21 (mixture of isomers)	none (no result: IDH1 R132H inh)
COc1ccc(NC(=O)Nc2ccc3c(c2)[C@@H]2C[C@H](CC(=O)N4CCN(C)CC4)O[C@H](CO)[C@@H]2O3)cc1	none
C[C@@H]1CN([C@@H](C)CO)C(=O)c2cc(NC(=O)c3ccccc3)ccc2O[C@@H](C)CCCCO[C@@H]1CN(C)Cc1ccncc1	T cruzi growth-1 114 (no result: IDH1 R132H inh) | T cruzi growth-2 100 | T cruzi growth-3 inactive | NIH3T3 tox inactive | 3T3 cytotox 2 inactive
CCCNC(=O)N1CC2(CN(Cc3cccnc3)C2)c2c(n(C)c3cc(OC)ccc23)[C@@H]1CO	none (no result: IDH1 R132H inh, T cruzi growth-1)

Compound activity as filed in PubChem BioAssay.
